PTEN del growth – growth suppressors of cells with PTEN tumor suppressor deletion; HCT116 PTEN-null viability, CellTiter-Glo, 60 h; stronger effect = lower value; AID 827; 140,000 compounds, 1.2% hits; viability, % at 10 µM;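 active = viability at or below a set limit, 4 SD under the median of all tested compounds, cut at about 3.7% in these data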;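 note: PTEN knockout HCT116 line with beta catenin targeted HCT116 as companion control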
HCT116 bCat-KO – beta-catenin-lacking colon tumor cell growth suppression; HCT116 beta-catenin knockout viability, CellTiter-Glo, 60 h; stronger effect = lower value; viability, % at 10 µM; 140,000 compounds, 1.5% hits;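 active = viability at or under a set limit, the compound median less 4 SD, cut at about 6% in these data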;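 note: 0% = Hyamine 1622 control at 20 µM and 100% = untreated cell control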
PMI activator – activators of human phosphomannose isomerase. activation factor at 20 µM. 190,000 compounds, 0.005% hits. AID 1214. purified human PMI, coupled resazurin fluorescence, 20 min; stronger effect = higher value; 1 = vehicle control, 0 substrate-free wells;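 active = activation factor of 2 or more at 20 µM, relative to plate controls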
Target sequence (P34949 whole entry, looked up): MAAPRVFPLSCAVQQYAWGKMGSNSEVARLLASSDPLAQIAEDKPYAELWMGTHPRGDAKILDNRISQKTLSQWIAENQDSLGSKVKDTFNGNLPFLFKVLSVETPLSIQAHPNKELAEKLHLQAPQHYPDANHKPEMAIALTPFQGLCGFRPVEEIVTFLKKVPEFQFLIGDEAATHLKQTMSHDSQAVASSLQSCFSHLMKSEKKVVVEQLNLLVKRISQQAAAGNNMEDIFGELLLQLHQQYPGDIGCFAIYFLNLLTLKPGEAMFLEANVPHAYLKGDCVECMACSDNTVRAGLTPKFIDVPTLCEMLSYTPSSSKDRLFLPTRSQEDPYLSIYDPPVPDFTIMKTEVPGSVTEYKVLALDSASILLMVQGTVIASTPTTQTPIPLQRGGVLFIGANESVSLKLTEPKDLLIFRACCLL
PMI act hi M6P – increases human PMI activity with near-saturating mannose 6-phosphate; coupled PMI enzyme assay, resazurin fluorescence, 20 min; stronger effect = higher value; 1 = untreated enzyme, 0 = substrate-free blank; activation factor at 20 µM; 190,000 compounds, 0.34% hits;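 active = activation factor of 2 or more at 20 µM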
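test system = human PMI in coupled enzyme assay | medium = HEPES-buffered pH 7.4 with magnesium and detergent | also added = 1.0 mM mannose-6-phosphate substrate with 0.22 mM NADP+ | compound = 20 µM single dose | times = 20 min incubation at room temperature | measured by = resorufin fluorescence (Ex 544/Em 590 nm) from resazurin via diaphorase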
L major viab – Leishmania major promastigote growth inhibition; Leishmania major promastigotes, resazurin fluorescence viability; inhibition, % at 10 µM; AID 1063; 200,000 compounds, 9% hits; in the data active = inhibition above about 50%;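 note: promastigotes grown with compound for 44 hours at 28 °C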
* hit, by the source's call. The list is not random: actives were taken first. Their share in the collection is about 9.6%.

How did CC(C)(C)NC(=O)C(c1cccnc1)N(C(=O)c1ccc(Cl)nc1)C1CCCC1 (configuration not stated) do in these assays?
L major viab: 0

Results for COc1ccc(NC(=O)c2cnc(C)cn2)c2ncccc12 ?
PTEN del growth: 11; HCT116 bCat-KO: 11; PMI activator: 1; PMI act hi M6P: 0.9; L major viab: 86*

How did CCOc1cccc(CNc2ccc(O)cc2)c1OCc1ccccc1Cl do in these assays?
PTEN del growth: 48; HCT116 bCat-KO: 61; PMI activator: 0.7; PMI act hi M6P: 0.5; L major viab: 99*

Results for COC(=O)c1ccccc1S(=O)c1snnc1C (configuration not stated) ?
PMI activator: 1.1; PMI act hi M6P: 1.1; L major viab: 1

Results for O=C(Cc1ccc(Br)cc1)N1CCN(c2ccccc2O)CC1 ?
PTEN del growth: 89; HCT116 bCat-KO: 90; PMI activator: 0.9; PMI act hi M6P: 1; L major viab: -7

What do the screens show for `CCCC(=O)Nc1nc(C)c(-c2csc(Nc3ccccc3C)n2)s1`?
PTEN del growth: 86; HCT116 bCat-KO: 101; PMI activator: 0.7; PMI act hi M6P: 0.6; L major viab: 10

Results for CC(C)CC(=O)NC(Nc1ccccc1F)C(Cl)(Cl)Cl (configuration not stated) ?
PTEN del growth: 82; HCT116 bCat-KO: 88; PMI activator: 0.9; PMI act hi M6P: 0.9; L major viab: 63*

Results for CCCCC1(C)Nc2ccccc2-c2nc3ccccc3n21 (configuration not stated) ?
PTEN del growth: 86; HCT116 bCat-KO: 75; PMI activator: 0.9; PMI act hi M6P: 1; L major viab: 74*

What do the screens show for `COc1ccc(C2C(C#N)=C(N)Oc3cc(C)[nH]c(=O)c32)c(OC)c1OC` (configuration not stated)?
PTEN del growth: 107; HCT116 bCat-KO: 100; PMI activator: 0.9; PMI act hi M6P: 1; L major viab: -4

What do the screens show for `CCN(CC)S(=O)(=O)c1cc(NC(=O)Cn2cnc3ccccc3c2=O)ccc1C`?
PTEN del growth: 72; HCT116 bCat-KO: 60; PMI activator: 0.9; PMI act hi M6P: 0.9; L major viab: 19

Results for C#CC(=O)N(c1cccc(OC)c1)C(C(=O)NC1CCCC1)c1cccs1 (configuration not stated) ?
PTEN del growth: 1.0*; HCT116 bCat-KO: 0.5*; PMI activator: 0.9; PMI act hi M6P: 0.9; L major viab: 100*

How did CC1CCCC(C)N1CC(O)COc1c(F)cc(Br)cc1F (configuration not stated) do in these assays?
PMI activator: 1.1; PMI act hi M6P: 1; L major viab: 74*

Results for CCC(=O)NC(=S)NNC(=O)c1ccc(NC(=O)c2ccccc2)cc1 ?
PMI activator: 1.1; PMI act hi M6P: 1.2; L major viab: 99*

Results for Cc1ccc(NC(=O)c2cc3c(s2)CCCC3)cc1S(=O)(=O)Nc1ccccc1Cl ?
PTEN del growth: 71; HCT116 bCat-KO: 71; PMI activator: 0.9; PMI act hi M6P: 1; L major viab: 19

Results for O=C(NCc1cccs1)C1CCCN(c2nc3ccccc3o2)C1 (configuration not stated) ?
PTEN del growth: 92; HCT116 bCat-KO: 96; PMI activator: 1.1; PMI act hi M6P: 1.1; L major viab: 1

What do the screens show for `CC(=O)Oc1ccc2c(C)cc(=O)oc2c1`?
PTEN del growth: 99; HCT116 bCat-KO: 95; PMI activator: 1; PMI act hi M6P: 1; L major viab: -5

What do the screens show for `O=C(NC1CCCCC1)C(c1cccs1)N(C(=O)Cc1c[nH]c2ccccc12)c1ccc(F)cc1` (configuration not stated)?
PTEN del growth: 56; HCT116 bCat-KO: 67; PMI activator: 0.7; PMI act hi M6P: 0.8; L major viab: 75*

What do the screens show for `CCOC(=O)c1c(/N=C/N(C)C)sc(C(=O)OC)c1C`?
PTEN del growth: 110; HCT116 bCat-KO: 92; PMI activator: 1; PMI act hi M6P: 1.1; L major viab: -2

Results for COc1ccc(C2=NN(S(C)(=O)=O)C(c3cccs3)C2)cc1OC (configuration not stated) ?
PMI activator: 1; PMI act hi M6P: 1; L major viab: 0

What do the screens show for `Cc1cc(C=O)c(C)n1-c1cc(C(F)(F)F)ccc1N1CCOCC1`?
PTEN del growth: 59; HCT116 bCat-KO: 74; PMI activator: 0.9; PMI act hi M6P: 0.9; L major viab: 94*

Screening data as filed in PubChem.
